≈ marks a conversion by molar mass, not a printed value. Calls of active or inactive are those of the source. No cut-off for these calls is given here. Starred links: 1 amine or outer side, 2 acyl side, 3 side chain; linkers in the order of their positions; H or OH if unused. Positions of bridges follow the written chain, without caps; N, C: chain ends. Non-standard residues stand in square brackets, D forms with d. Residues, ends and D or L forms follow the SMILES beside them. *: point of attachment. pTerphenylCO(4''-OnC5H11) = CCCCCOc1ccc(-c2ccc(-c3ccc(C(=O)*)cc3)cc2)cc1; Orn(4R-OH,5R-OH) = O=C([C@H](C[C@@H](O)[C@@H](O)N[*:3])N[*:1])[*:2]; hTyr(3S-OH,4S-OH) = N[C@H](C(=O)O)[C@H](O)[C@@H](O)c1ccc(O)cc1; Pro(3S-OH,4S-Me) = C[C@H]1CN[C@H](C(=O)O)[C@H]1O; Hyp = O=C(O)[C@@H]1C[C@@H](O)CN1
Tests used:
Mus musculus = assay: Cmax in serum of neutropenic ICR/Swiss mouse candidiasis model at 80 mg/kg, ip up to 4 hrs by reverse-phase high-pressure liquid chromatography; assay type: ADME, organism-based; design: dose 80 mg/kg, route intraperitoneal; settings: in vivo
Method in brief: (§1)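 Infected neutropenic ICR/Swiss mice given single ip doses (5, 20 or 80 mg/kg; 0.2 ml); serum from three isoflurane-anaesthetised mice at 1, 4, 8, 12, 24 and 48 h, stored at −80°C, assayed by reverse-phase HPLC with fluorescence detection, loratadine internal standard, linear 10–50,000 ng/ml. Noncompartmental analysis; half-life by nonlinear least squares.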

Nakaseomyces glabratus [1] = assay: Antifungal activity against Candida glabrata 513 infected in neutropenic ICR/Swiss mouse candidiasis model assessed as dose required for 1-log10 reduction in […] per kidney administered intraperitoneally every 24 hrs up to 4 days measured per 24 hrs; assay type: functional
Method in brief: (§2)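 Neutropenic mouse disseminated candidiasis, with i.p. therapy starting 2 h after i.v. infection. Five total doses of 0.078–20 mg/kg/24 h were given q24h for 4 days, three mice per dose. Kidney CFU were counted at the end and compared with untreated controls. The dose giving a 1 log10 CFU/kidney reduction was derived from the sigmoid Hill dose–effect model.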

Nakaseomyces glabratus [2] = assay: Antifungal activity against Candida glabrata 5376 infected in neutropenic ICR/Swiss mouse candidiasis model assessed as reduction of […] in kidney at 20 mg/kg, ip administered 2 hrs postinfection as single dose measured after 96 hrs post dosing by time-kill assay; assay type: functional, organism-based; design: dose 20 mg/kg
Method in brief: (§3)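 Neutropenic mice were infected i.v. and 2 h later given a single i.p. dose (1.25, 5 or 20 mg/kg). Groups of three treated and three control mice were killed at intervals over 96 h, and kidney CFU were counted on SDA (limit 100 CFU/ml). The post-antifungal effect is t − c: the time for a 1 log10 CFU/kidney increase once serum levels fall below the MIC in treated mice, minus the same time in controls.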

Candida tropicalis = assay: Antifungal activity against Candida tropicalis 98-234 assessed as complete growth inhibition after 24 hrs by CLSI end point method; assay type: functional; settings: 98-234, 24 h
Nakaseomyces glabratus [3] = assay: Antifungal activity against Candida glabrata 32930 assessed as partial growth inhibition after 24 hrs by CLSI end point method; assay type: functional; settings: Nakaseomyces glabratus, 32930, 24 h
Method in brief: (§4)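 CLSI M27-A2 broth dilution. Two end points read against the drug-free control well: partial inhibition (CLSI end point) and complete inhibition. Run in duplicate on four separate occasions; value is the mean. Drug stock in DMSO, diluted in 0.9% NaCl.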

Candida albicans [4] = assay: Antifungal activity against Candida albicans K-1 infected in neutropenic ICR/Swiss mouse candidiasis model assessed as reduction of […] in kidney at 20 mg/kg, ip administered 2 hrs postinfection as single dose measured after 96 hrs post dosing by time-kill assay; assay type: functional, organism-based; design: dose 20 mg/kg
Method in brief: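 Single ip dose (20, 5 or 1.25 mg/kg) given 2 h after iv infection of neutropenic mice with K-1. Three treated and three control mice were sampled at intervals over 96 h for kidney CFU. PAFE is the time for treated burden to rise 1 log10 after serum levels fall below MIC, minus the same time in controls. Free drug was taken as 1%.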

Nakaseomyces glabratus [5] = assay: Antifungal activity against Candida glabrata 5376 infected in neutropenic ICR/Swiss mouse candidiasis model assessed as dose required to maintain […] of 3.71 +/- 0.21 log10CFU per kidney administered intraperitoneally every 48 hrs up to 4 days measured per 96 hrs
Nakaseomyces glabratus [6] = assay: Antifungal activity against Candida glabrata 5376 infected in neutropenic ICR/Swiss mouse candidiasis model assessed as […] burden per kidney administered intraperitoneally once every 96 hrs measured per 96 hrs; assay type: functional; settings: Nakaseomyces glabratus, 5376, Kidney, ip
Method in brief: (§5)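 Neutropenic ICR/Swiss mice infected i.v. with the strain; therapy began 2 h later. Total doses of 1.25–320 mg/kg/96 h were given i.p. as 1, 2, 4 or 6 doses (q96h, q48h, q24h, q16h), three mice per regimen. Kidney CFU were counted after 4 days. Effect is the change from untreated controls at the end of therapy.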

Serum = assay: Fraction unbound in Candida albicans K-1 infected neutropenic ICR/Swiss mouse serum at 1.25 mg/kg, ip administered 2 hrs postinfection as single dose; assay type: ADME, organism-based; design: dose 1.25 mg/kg, route intraperitoneal; settings: in vivo
Nakaseomyces glabratus [7] = assay: Antifungal activity against Candida glabrata 5592 infected in neutropenic ICR/Swiss mouse candidiasis model assessed as dose required for 1-log10 reduction in […] per kidney administered intraperitoneally every 24 hrs up to 4 days measured per 24 hrs; assay type: functional; method in brief: as §2
Candida albicans [8] = assay: Antifungal activity against Candida albicans K-1 infected in neutropenic ICR/Swiss mouse candidiasis model assessed as […] burden per kidney administered intraperitoneally every 48 hrs up to 4 days measured per 96 hrs; assay type: functional; settings: K-1, Kidney, ip
Method in brief: (§6)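 Neutropenic mice were infected iv with C. albicans K-1 2 h before therapy. Total doses of 1.25, 5, 20, 80 and 320 mg/kg/96 h were split into 1, 2, 4 or 6 ip doses (q96h, q48h, q24h, q16h), three mice per regimen. Effect is the log10 CFU/kidney relative to untreated controls at 96 h. Static and 1-log doses were taken from a Hill model fit.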

Nakaseomyces glabratus [9] = assay: Antifungal activity against Candida glabrata 5376 infected in neutropenic ICR/Swiss mouse candidiasis model assessed as dose required for 1-log10 reduction in […] per kidney administered intraperitoneally every 16 hrs up to 4 days measured per 96 hrs; assay type: functional; method in brief: as §5
Nakaseomyces glabratus [10] = assay: Antifungal activity against Candida glabrata 32930 assessed as complete growth inhibition after 24 hrs by CLSI end point method; assay type: functional; settings: Nakaseomyces glabratus, 32930, 24 h; method in brief: as §4
[11] = Elimination half life in serum of neutropenic ICR/Swiss mouse candidiasis model at 5 mg/kg, ip by reverse-phase high-pressure liquid chromatography; assay type: ADME, organism-based; design: dose 5 mg/kg, route intraperitoneal; settings: read-out: beta t1/2 (converted); method in brief: as §1
Candida albicans [12] = assay: Antifungal activity against Candida albicans K-1 infected in neutropenic ICR/Swiss mouse candidiasis model assessed as […] burden per kidney administered intraperitoneally once every 96 hrs measured per 96 hrs; assay type: functional; settings: K-1, Kidney, ip; method in brief: as §6
Candida albicans [13] = assay: Antifungal activity against Candida albicans 98-17 infected in neutropenic ICR/Swiss mouse candidiasis model assessed as dose required to maintain […] of 3.81 +/- 0.33 log10CFU per kidney administered intraperitoneally every 24 hrs up to 4 days measured per 24 hrs; assay type: functional
Method in brief: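 Neutropenic mice (cyclophosphamide sc on days −4, −1 and +2) were infected iv 2 h before therapy. Five total doses from 0.078 to 20 mg/kg/24 h were given ip q24h for 4 days, three mice per regimen. Kidney CFU were measured at the end of therapy. Static and 1-log-kill doses were derived from a Hill sigmoid dose-effect fit.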

Candida albicans [14] = assay: Antifungal activity against Candida albicans 580 assessed as complete growth inhibition after 24 hrs by CLSI end point method; assay type: functional; settings: Candida albicans, 580, 24 h; method in brief: as §4
Nakaseomyces glabratus [15] = assay: Antifungal activity against Candida glabrata 5376 infected in neutropenic ICR/Swiss mouse candidiasis model assessed as suppression of fungal regrowth at 5 mg/kg, ip administered 2 hrs postinfection as single dose by time-kill assay; assay type: functional, organism-based; design: dose 5 mg/kg; method in brief: as §3
Nakaseomyces glabratus [16] = assay: Antifungal activity against Candida glabrata 570 infected in neutropenic ICR/Swiss mouse candidiasis model assessed as fungal count per kidney administered 2 hrs postinfection measured up to 48 hrs; assay type: functional
Method in brief: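 Female ICR/Swiss mice (23–27 g) made neutropenic with cyclophosphamide s.c. (150 mg/kg day −4, 100 mg/kg day −1, 100 mg/kg day +2). Infected by tail vein with 0.1 ml inoculum (~6.1 log10 CFU/ml). Kidneys of untreated mice were homogenised and plated on SDA for 24 h at 35°C. Growth over 48 h is given as log10 CFU/kidney.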

CCCCCOc1ccc(-c2ccc(-c3ccc(C(=O)N[C@H]4C[C@@H](O)[C@@H](O)NC(=O)[C@@H]5[C@@H](O)[C@@H](C)CN5C(=O)[C@H]([C@@H](C)O)NC(=O)[C@H]([C@H](O)[C@@H](O)c5ccc(O)cc5)NC(=O)[C@@H]5C[C@@H](O)CN5C(=O)[C@H]([C@@H](C)O)NC4=O)cc3)cc2)cc1 [ANIDULAFUNGIN] ({pTerphenylCO(4''-OnC5H11)}-[Orn(4R-OH,5R-OH)]T[Hyp][hTyr(3S-OH,4S-OH)]T[Pro(3S-OH,4S-Me)]; lactam 1-C)
Cmax (Mus musculus): 60 µg/mL
Activity (Nakaseomyces glabratus [1]): 4.13 mg/kg
Activity (Nakaseomyces glabratus [2]): Active
MIC (Candida tropicalis): 0.12 µg/mL (≈ 0.105 µM)
MIC (Nakaseomyces glabratus [3]): 0.06 µg/mL (≈ 0.0526 µM)
Activity (Candida albicans [4]): Active
Activity (Nakaseomyces glabratus [5]): 15.3 mg/kg
ED50 (Nakaseomyces glabratus [6]): 8.12 mg/kg
Fu (Serum): 1%
Activity (Nakaseomyces glabratus [7]): 11.8 mg/kg
ED50 (Candida albicans [8]): 3.14 mg/kg
Activity (Nakaseomyces glabratus [9]): 56.7 mg/kg
MIC (Nakaseomyces glabratus [10]): 0.12 µg/mL (≈ 0.105 µM)
half-life [11]: 14.8 h
ED50 (Candida albicans [12]): 2.13 mg/kg
Activity (Candida albicans [13]): 1.15 mg/kg
MIC (Candida albicans [14]): 0.03 µg/mL (≈ 0.0263 µM)
Activity (Nakaseomyces glabratus [15]): Active
log10cfu (Nakaseomyces glabratus [16]): 2.45
